Experimental data as given in ChEMBL document CHEMBL1926551, “Design, synthesis and in vitro evaluation of novel chroman-4-one, chroman, and 2H-chromene derivatives as human rhinovirus capsid-binding inhibitors” (Bioorg Med Chem, 2011).
Active and inactive are the calls of the source. No cut-off for these calls is given here.

Columns and labels:
rhinovirus A1B [1] = experiment: Antiviral activity against Human rhinovirus 1B infected in human HeLa cells assessed as reduction of viral yield at 42 uM at 4 degC treated immediately after viral adsorption after 1 hr by neutral red-based plaque reduction assay; format: functional, organism-based
rhinovirus A1B [2] = experiment: Antiviral activity against Human rhinovirus 1B infected in human HeLa cells assessed as inhibition of virus induced-plaque formation after 3 days by neutral red-based plaque reduction assay; format: functional, organism-based; conditions: Rhinovirus A, 72 h
Method in brief: (§1)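 HeLa (Ohio) monolayers infected with virus giving about 100 plaques/well and adsorbed 1 h at 33 °C. The inoculum was removed and cells were overlaid with plaque medium ± fourfold compound dilutions, starting from the maximum non-cytotoxic concentration (MNTC). After 3 days at 33 °C, cells were stained with neutral red (0.2 mg/mL in PBS, pH 7.4) and plaques counted, triplicate wells.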

rhinovirus A1B [3] = experiment: Antiviral activity against Human rhinovirus 1B infected in human HeLa cells assessed as reduction of viral yield at 42 uM treated during viral adsorption measured after 10 hrs by neutral red-based plaque reduction assay; format: functional; conditions: Rhinovirus A
Method in brief: (§2)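 One-step growth: confluent HeLa monolayers infected with HRV 1B at MOI 5. Virus bound 1 h at 4 °C, then washed thrice with cold PBS; cultures were incubated at 33 °C to 10 h p.i. 42 µM compound was present either during binding only or throughout binding plus replication. Cultures were freeze-thawed three times, clarified, and yield titrated by plaque assay on HeLa.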

rhinovirus A1B [4] = experiment: Antiviral activity against Human rhinovirus 1B infected in human HeLa cells assessed as reduction of viral yield at 42 uM treated 6 hrs after viral adsorption measured after 10 hrs by neutral red-based plaque reduction assay; format: functional; conditions: Rhinovirus A
rhinovirus A1B [5] = experiment: Antiviral activity against Human rhinovirus 1B infected in human HeLa cells measured after dilution; format: functional, organism-based
Method in brief: (§3)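 HRV 1B suspension at high titre incubated ± 42 µM compound for 1 h at 33 °C. It was then serially diluted 10-fold to reach non-inhibitory free compound levels, and infectivity was titrated by plaque assay on HeLa monolayers.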

rhinovirus A1B [6] = experiment: Antiviral activity against Human rhinovirus 1B infected in human HeLa cells assessed as reduction of viral yield at 42 uM treated before viral adsorption measured after 10 hrs by neutral red-based plaque reduction assay; format: functional; conditions: Rhinovirus A
rhinovirus A1B [7] = experiment: Antiviral activity against Human rhinovirus 1B infected in human HeLa cells assessed as reduction of viral yield at 42 uM treated 4 hrs after viral adsorption measured after 10 hrs by neutral red-based plaque reduction assay; format: functional; conditions: Rhinovirus A
rhinovirus A1B [8] = experiment: Antiviral activity against Human rhinovirus 1B infected in human HeLa cells assessed as reduction of viral yield at 42 uM treated at the end of viral adsorption followed by washout after 6 hrs measured after 10 hrs by neutral red-based plaque reduction assay; format: functional; conditions: Rhinovirus A
rhinovirus A1B [9] = experiment: Antiviral activity against Human rhinovirus 1B infected in human HeLa cells assessed as reduction of viral yield at 42 uM treated 60 mins after viral adsorption measured after 10 hrs by neutral red-based plaque reduction assay; format: functional; conditions: Rhinovirus A
rhinovirus A1B [10] = experiment: Antiviral activity against Human rhinovirus 1B assessed as reduction in infectivity titers at 42 uM after 1 hr using HeLa cell monolayers by plaque assay (reference value: 5.33 * 10^6 PFU/mL); format: functional; method in brief: as §3
rhinovirus A1B [11] = experiment: Antiviral activity against Human rhinovirus 1B infected in human HeLa cells assessed as reduction of viral yield at 42 uM treated 15 mins after viral adsorption measured after 10 hrs by neutral red-based plaque reduction assay; format: functional; conditions: Rhinovirus A
rhinovirus A1B [12] = experiment: Antiviral activity against Human rhinovirus 1B infected in human HeLa cells assessed as reduction of viral yield at 42 uM treated 2 hrs after viral adsorption measured after 10 hrs by neutral red-based plaque reduction assay; format: functional; conditions: Rhinovirus A
rhinovirus A1B [13] = experiment: Antiviral activity against Human rhinovirus 1B in human HeLa cell monolayers assessed as reduction of viral infectivity at 42 uM at pH 5 pre-treated for 1 hr before mild acid treatment measured after 30 mins by plaque assay (reference value: 3.8 log PFU/mL); format: functional
rhinovirus B14 [14] = experiment: Antiviral activity against Human rhinovirus 14 infected in human HeLa cells assessed as inhibition of virus induced-plaque formation at 12.5 uM after 3 days by neutral red-based plaque reduction assay; format: functional; conditions: Rhinovirus B, 72 h
Method in brief: as §1, with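 “wells. IC50 came from % plaque reduction vs log dose; where 50% was not reached, % inhibition at the MNTC was reported.” for “wells.”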

rhinovirus A1B [15] = experiment: Antiviral activity against Human rhinovirus 1B infected in human HeLa cells assessed as reduction of viral yield at 42 uM treated 30 mins after viral adsorption measured after 10 hrs by neutral red-based plaque reduction assay; format: functional; conditions: Rhinovirus A
rhinovirus A1B [16] = experiment: Antiviral activity against Human rhinovirus 1B infected in human HeLa cells assessed as reduction of viral yield at 42 uM treated 45 mins after viral adsorption measured after 10 hrs by neutral red-based plaque reduction assay; format: functional; conditions: Rhinovirus A
[17] = Cytotoxicity against human HeLa cells after 3 days by XTT based ELISA reader; format: cell-based; conditions: read-out: TC50
Method in brief: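 HeLa cells seeded at 2 × 10^3 cells/well in growth medium (MEM, 8% FCS) with twofold compound dilutions from the maximum soluble concentration, triplicate wells. Matched ethanol controls were run. Plates were held 3 days at 37 °C, 5% CO2, then XTT was added (final 0.15 mg/mL) for 4 h.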

rhinovirus A1B [18] = experiment: Antiviral activity against Human rhinovirus 1B infected in human HeLa cells assessed as reduction of viral yield at 42 uM treated together with viral inoculum after 10 hrs by neutral red-based plaque reduction assay; format: functional; conditions: Rhinovirus A; method in brief: as §2
rhinovirus A1B [19] = experiment: Antiviral activity against Human rhinovirus 1B infected in human HeLa cells assessed as reduction of viral yield at 42 uM treated at the end of viral adsorption measured after 10 hrs by neutral red-based plaque reduction assay; format: functional, organism-based; conditions: TDE = time-dependent effect
[20] = Therapeutic index, ratio of TC50 for human HeLa cells to IC50 for Human rhinovirus 1B infected in human HeLa cells; format: cell-based; conditions: read-out: TI
Method in brief: (§4)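 Therapeutic index calculated as HeLa TC50 (XTT, 3 days) divided by the plaque-reduction IC50 for the respective serotype.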

[21] = Cytotoxicity against human HeLa cells after 3 days by microscopic analysis; format: cell-based; conditions: read-out: MNCC
Method in brief: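 HeLa cells exposed to twofold compound dilutions for 3 days at 37 °C and morphology scored microscopically on day 3. The MNTC is the highest concentration leaving morphology and viability unchanged in 100% of cells.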

rhinovirus A1B [22] = experiment: Antiviral activity against Human rhinovirus 1B infected in human HeLa cells assessed as reduction of viral yield at 42 uM treated at the end of viral adsorption followed by washout after 30 mins to 1 hr measured after 10 hrs by neutral red-based plaque reduction assay; format: functional; conditions: Rhinovirus A
rhinovirus A1B [23] = experiment: Antiviral activity against Human rhinovirus 1B in human HeLa cell monolayers assessed as reduction of viral infectivity at 42 uM at 56 degC pre-treated for 1 hr before thermal treatment measured after 20 mins by plaque assay (reference value: 2.9 log PFU/mL); format: functional
[24] = Therapeutic index, ratio of TC50 for human HeLa cells to IC50 for Human rhinovirus 14 infected in human HeLa cells; format: cell-based; conditions: read-out: TI; method in brief: as §4
rhinovirus B14 [25] = experiment: Antiviral activity against Human rhinovirus 14 infected in human HeLa cells assessed as inhibition of virus induced-plaque formation after 3 days by neutral red-based plaque reduction assay; format: functional, organism-based; conditions: Rhinovirus B, 72 h
Method in brief: as §1, with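 “wells. IC50 came from % plaque reduction vs log dose; where 50% was not reached, % inhibition at the MNTC was reported.” for “wells.”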

rhinovirus B14 [26] = experiment: Antiviral activity against Human rhinovirus 14 infected in human HeLa cells assessed as inhibition of virus induced-plaque formation at 25 uM after 3 days by neutral red-based plaque reduction assay; format: functional; conditions: Rhinovirus B, 72 h; method in brief: as §1
[27] = Ratio of IC50 for Human rhinovirus 1B to IC50 for Human rhinovirus 14; format: functional

SMILES	IC50 (rhinovirus A1B [2]) [µM]	CC50 at 72 h [17] [µM]	selectivity ratio [20]	MNTC at 72 h [21] [µM]	selectivity ratio [24]	IC50 (rhinovirus B14 [25]) [µM]	also measured
Clc1ccc2c(c1)C=C(/C=C/Cc1ccccc1)CO2	0.42	25	59.5	12.5	–	–	inhibition (rhinovirus A1B [1]): Active; inhibition at 42 µM (rhinovirus A1B [3]): 16%; inhibition at 42 µM (rhinovirus A1B [4]): 1%; Activity (rhinovirus A1B [5]): inactive; inhibition at 42 µM (rhinovirus A1B [6]): 6%; inhibition at 42 µM (rhinovirus A1B [7]): 12%; inhibition at 42 µM (rhinovirus A1B [8]): 93%; inhibition at 42 µM (rhinovirus A1B [9]): > 80%; PFU/ml (rhinovirus A1B [10]): 5110000; inhibition at 42 µM (rhinovirus A1B [11]): > 80%; inhibition at 42 µM (rhinovirus A1B [12]): 31%; log10PFU/ml (rhinovirus A1B [13]): 2.8; inhibition at 12.5 µM (rhinovirus B14 [14]): 23%; inhibition at 42 µM (rhinovirus A1B [15]): > 80%; inhibition at 42 µM (rhinovirus A1B [16]): > 80%; inhibition at 42 µM (rhinovirus A1B [18]): 88.5%; inhibition (rhinovirus A1B [19]): tde; inhibition at 42 µM (rhinovirus A1B [22]): 35%; log10PFU/ml (rhinovirus A1B [23]): 1.8
C(/C=C/c1ccccc1)=C1/COc2ccccc2C1	0.99	100	101	50	2.1	47.6	–
O=C1/C(=C/C#Cc2ccccc2)COc2ccccc21	9.3	50	5.38	25	2.5	20	–
O=C1/C(=C/C=C/c2ccc(Cl)cc2)COc2ccccc21	2.54	50	19.7	25	–	–	inhibition at 25 µM (rhinovirus B14 [26]): 17.1%
Fc1ccc2c(c1)C/C(=C/C=C/c1ccccc1)CO2	5.57	75	13.5	50	2.05	36.5	–
Clc1ccc(C/C=C/C2=Cc3ccccc3OC2)cc1	3.61	100	27.7	50	2.22	45.1	–
O=C1/C(=C/C=C/c2ccccc2)COc2ccc(F)cc21	4.98	50	10	25	2.94	17	–
C1=C(/C=C/Cc2ccccc2)COc2ccccc21	13.6	75	5.52	50	6.76	11.1	–
O=C1/C(=C/C=C/c2ccc(Cl)cc2)COc2ccc(Cl)cc21	3.35	25	7.46	12.5	17.6	1.42	Ratio IC50 [27]: 2
Clc1ccc(/C=C/C=C2\COc3ccc(Cl)cc3C2)cc1	11.5	25	2.18	12.5	3.02	8.27	–
Clc1ccc(C/C=C/C2=Cc3cc(Cl)ccc3OC2)cc1	9.73	100	10.3	25	–	–	inhibition at 25 µM (rhinovirus B14 [26]): 27%
O=C1/C(=C/C=C/c2ccccc2)COc2ccccc21	0.85	25	29.4	12.5	–	–	inhibition at 12.5 µM (rhinovirus B14 [14]): 7.2%
Clc1ccc(/C=C/C=C2\COc3ccccc3C2)cc1	1.39	50	36	25	8.31	6.02	–
Clc1ccc2c(c1)C/C(=C/C=C/c1ccccc1)CO2	2.79	50	17.9	25	–	–	inhibition at 25 µM (rhinovirus B14 [26]): 30.3%
O=C1/C(=C/C=C/c2ccccc2)COc2ccc(Cl)cc21	0.99	50	50.5	25	–	–	inhibition at 25 µM (rhinovirus B14 [26]): 48.6%
O=C1/C(=C/C#Cc2ccccc2)COc2ccc(Cl)cc21	7.89	75	9.51	50	2.47	30.4	–
